Where “and” joins values, the source holds several entries; their conditions need not be identical. Equal entries are not always repeated. Where two headings read alike, the source gives them in different places.
Experiments:
[1] = test system: LoVo cancer cells; assay: MTT assay, in vitro antiproliferative activity, LoVo; format: cell-based; settings: Homo sapiens, 48 h; for GI50: read-out: GI50 (50% growth inhibition); for IC50: read-out: IC50 (half maximal cytotoxic concentration)
Summary of the method: (§1)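 Cells kept in ATCC-recommended medium with 10% FBS and 1% penicillin/streptomycin at 37°C, 5% CO2, seeded at 8×10^3 cells/well. After 24 h, exposed 48 h to test compound (DMSO stock 15 mM) at seven concentrations across 1–100 μM. Medium renewed, MTT added for 3 h, formazan dissolved in DMSO, absorbance read at 540 nm. […] Triplicate.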

[2] = MTT assay, normal lung cells; format: cell-based, human; settings: human, MRC5 normal lung cells
Summary of the method: as §1

[3] = test system: healthy lung (MRC5) cells; assay: MTT assay, normal lung cells; format: cell-based, human; settings: for GI50: Homo sapiens, MRC5, 48 h, read-out: GI50 (50% growth inhibition); for Selectivity: GI50, TGI and IC50 values, MRC5 cells versus cancer cell lines: MRC5 versus DLD-1, HT-29, LoVo
Summary of the method: as §1

[4] = test system: HT-29 cancer cells; assay: MTT assay, in vitro antiproliferative activity, HT-29; format: cell-based, human; settings: for TGI (total 100% growth inhibition): HT-29, MTT, 48 hours of drug exposure, unit given; for GI50 / IC50: Homo sapiens, HT-29, 48 h; for GI50: read-out: GI50 (50% growth inhibition); for IC50: read-out: IC50 (half maximal cytotoxic concentration)
Summary of the method: as §1

[5] = test system: DLD-1 cancer cells; assay: MTT assay, in vitro antiproliferative activity, DLD-1; format: cell-based, human; settings: for TGI (total 100% growth inhibition): DLD-1, MTT, 48 hours of drug exposure; for GI50 / IC50: Homo sapiens, DLD-1, 48 h; for GI50: read-out: GI50 (50% growth inhibition); for IC50: read-out: IC50 (half maximal cytotoxic concentration)
Summary of the method: as §1

[6] = test system: topIIα phosphorylation (Ser1106); assay: TopIIα phosphorylation cell-based ELISA, LoVo; design: species or system human; settings: for maximum inhibitory effect on topIIα phosphorylation: LoVo cells, at either TGI or IC50 concentrations over 6 or 24 hour treatment; for effect on topIIα phosphorylation: LoVo, 6 hours, KA39 TGI and IC50, KA25 TGI 13.8 μΜ, KA26 TGI 100 μΜ
[7] = test system: topIIα phosphorylation (Ser1106); assay: TopIIα phosphorylation cell-based ELISA, HT-29; design: species or system human; settings: HT-29 cells, at either TGI or IC50 concentrations over 6 or 24 hour treatment
[8] = target: topoisomerase II (Homo sapiens, UniProt P11388); assay: DNA topoisomerase II assay; format: biochemical
Chain of topoisomerase II (P11388 whole entry): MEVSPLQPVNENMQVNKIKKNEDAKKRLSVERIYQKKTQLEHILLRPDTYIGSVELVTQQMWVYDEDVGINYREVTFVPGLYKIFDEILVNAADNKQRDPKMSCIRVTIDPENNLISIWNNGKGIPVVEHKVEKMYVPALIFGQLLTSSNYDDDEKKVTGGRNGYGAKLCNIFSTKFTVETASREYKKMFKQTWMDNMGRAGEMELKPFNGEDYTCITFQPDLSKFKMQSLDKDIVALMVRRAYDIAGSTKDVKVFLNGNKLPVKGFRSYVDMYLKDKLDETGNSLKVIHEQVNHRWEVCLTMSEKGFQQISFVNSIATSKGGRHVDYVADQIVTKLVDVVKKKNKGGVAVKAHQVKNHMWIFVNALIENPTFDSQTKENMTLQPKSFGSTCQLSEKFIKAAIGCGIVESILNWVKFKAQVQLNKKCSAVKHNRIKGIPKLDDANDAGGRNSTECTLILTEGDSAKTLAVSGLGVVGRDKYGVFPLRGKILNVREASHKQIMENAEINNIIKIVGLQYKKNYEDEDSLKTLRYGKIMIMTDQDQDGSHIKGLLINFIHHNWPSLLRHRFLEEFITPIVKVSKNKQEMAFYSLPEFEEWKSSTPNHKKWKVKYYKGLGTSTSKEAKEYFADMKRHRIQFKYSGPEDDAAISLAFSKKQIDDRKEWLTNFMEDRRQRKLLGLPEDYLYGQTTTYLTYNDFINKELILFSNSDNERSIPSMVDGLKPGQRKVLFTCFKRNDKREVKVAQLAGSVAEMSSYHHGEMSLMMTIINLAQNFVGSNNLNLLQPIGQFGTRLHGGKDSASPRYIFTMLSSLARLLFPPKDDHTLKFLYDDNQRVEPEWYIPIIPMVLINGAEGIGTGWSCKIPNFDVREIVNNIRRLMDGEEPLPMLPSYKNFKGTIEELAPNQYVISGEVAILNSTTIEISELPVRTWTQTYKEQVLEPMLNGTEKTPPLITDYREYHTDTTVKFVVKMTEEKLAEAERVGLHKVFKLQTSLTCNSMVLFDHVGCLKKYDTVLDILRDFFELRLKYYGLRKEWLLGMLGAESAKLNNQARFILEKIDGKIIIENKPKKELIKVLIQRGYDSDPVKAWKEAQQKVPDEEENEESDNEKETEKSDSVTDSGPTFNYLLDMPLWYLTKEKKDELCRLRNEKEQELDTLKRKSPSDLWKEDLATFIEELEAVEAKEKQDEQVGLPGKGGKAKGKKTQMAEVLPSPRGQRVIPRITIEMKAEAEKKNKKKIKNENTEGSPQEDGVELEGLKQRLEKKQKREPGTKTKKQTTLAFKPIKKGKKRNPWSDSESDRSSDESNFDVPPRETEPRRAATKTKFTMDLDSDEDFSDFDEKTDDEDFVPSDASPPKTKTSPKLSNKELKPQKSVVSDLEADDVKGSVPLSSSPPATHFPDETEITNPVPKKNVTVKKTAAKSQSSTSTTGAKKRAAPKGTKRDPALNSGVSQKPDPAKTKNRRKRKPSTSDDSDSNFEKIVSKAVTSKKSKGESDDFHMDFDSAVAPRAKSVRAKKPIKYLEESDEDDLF

[9] = test system: DLD-1 cancer cells; assay: Flow cytometric analysis of apoptosis; format: cell-based, human; settings: DLD-1, at IC50 concentration (KA39 9 μM, etoposide 27 μM)
[10] = test system: HT-29 cancer cells; assay: Flow cytometric analysis of cell cycle growth arrest; format: cell-based, human
Summary of the method: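 HT-29 cells seeded in 6-well plates and grown 24 h at 37°C, 5% CO2. Medium renewed, then cells exposed to test compound for 24 h or 48 h at the stated levels, with untreated and etoposide-treated parallels. Cells trypsinised, washed and lysed in nuclei extraction buffer for 15 min in the dark. DNA stained with PI/RNase solution for 30–60 min in the dark. Flow cytometry, 1×10^4 events per sample, triplicate.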

[11] = HT-29, IC50 concentration (KA39 19.5 μM), 24 hours
[12] = HT-29, TGI concentration (KA39 15.9 μM, etoposide 69 μM), 48 hours

| GI50 [1] [µM] | IC50 at 48 h [2] [µM] | GI50 [4] [µM] | GI50 [5] [µM] | Compound | IC50 [1] [µM] | GI50 [3] [µM] | Selectivity: GI50, TGI and IC50 values, MRC5 cells versus cancer cell lines [3] | TGI (total 100% growth inhibition) [4] | IC50 [4] [µM] | TGI (total 100% growth inhibition) [5] [µM] | IC50 [5] [µM] | maximum inhibitory effect on topIIα phosphorylation [6] [%] | effect on topIIα phosphorylation [6] | maximum inhibitory effect on topIIα phosphorylation [7] [%] | early apoptosis (Q4) ([9]; 48 hours) [%] | late apoptosis (Q2) ([9]; 48 hours) [%] | early apoptosis (Q4) ([9]; 72 hours) [%] | late apoptosis (Q2) ([9]; 72 hours) [%] | % of cells in G1 phase [10, 11] [%] | % of cells in G2/M phase [10, 11] [%] | other results |
| --- | --- | --- | --- | --- | --- | --- | --- | --- | --- | --- | --- | --- | --- | --- | --- | --- | --- | --- | --- | --- | --- |
| 8 ± 0.76 | > 100 | 1 ± 0.3 | 11.4 ± 0.5 | COc1cc(Cc2nnc3sc(/C=C/c4ccc(F)cc4)nn23)c(S(=O)(=O)N(C)C)cc1OC [KA25, (E)-2-((6-(4-Fluorostyryl)-[1,2,4]Triazolo[3,4-b][1,3,4]Thiadiazol-3-Yl)Methyl)-4,5-Dimethoxy-N,N-Dimethylbenzenesulfonamide] | > 100 | 15 ± 0.9 | 3–5 times | >100 µM | > 100 | 65 ± 0.5 | > 100 | 47 | less significant inhibition of topIIα phosphorylation | 33 |  |  |  |  |  |  |  |
| 15 ± 0.8 | > 100 | 2 ± 0.76 | 1.2 ± 0.81 | COc1cc(Cc2nnc3sc(/C=C/c4ccc(Cl)cc4)nn23)c(S(=O)(=O)N(C)C)cc1OC [KA26, (E)-2-((6-(4-Chlorostyryl)-[1,2,4]Triazolo[3,4-b][1,3,4]Thiadiazol-3-Yl)Methyl)-4,5-Dimethoxy-N,N-Dimethylbenzenesulfonamide] | > 100 | 30 ± 0.9 | 3–5 times | >100 µM | > 100 | >100 | > 100 | 18 | did not affect the phosphorylation status of topIIα | 50 |  |  |  |  |  |  |  |
| 14 ± 0.5 | > 100 | 9.5 ± 0.5 | 1.8 ± 0.39 | COc1cc([C@@H]2c3cc4c(cc3[C@@H](O[C@@H]3O[C@@H]5CO[C@@H](C)O[C@H]5[C@H](O)[C@H]3O)[C@H]3COC(=O)[C@H]23)OCO4)cc(OC)c1O [Etoposide, reference compound] | > 100 | 25 ± 0.3 |  | 69 ± 0.9 µM | > 100 | 8 ± 0.5 | 27 ± 0.28 |  |  |  | 51.12 | 18.84 | 42.01 | 30.48 | 57.28 | 5.99 | topoisomerase II reaction product on agarose gel [8]: linear DNA; % of cells in S phase [10, 11]: 16.50%; % of cells in SG (SubG1) phase [10, 11]: 20.23%; % of cells in G1 phase [10, 12]: 26.06%; % of cells in G2/M phase [10, 12]: 4.37%; % of cells in S phase [10, 12]: 13.10%; % of cells in SG (SubG1) phase [10, 12]: 55.80% |

| Compound | GI50 [1] [µM] | IC50 at 48 h [2] [µM] | GI50 [4] [µM] | GI50 [5] [µM] | IC50 [1] [µM] | GI50 [3] [µM] | Selectivity: GI50, TGI and IC50 values, MRC5 cells versus cancer cell lines [3] | TGI (total 100% growth inhibition) [4] | IC50 [4] [µM] | TGI (total 100% growth inhibition) [5] [µM] | IC50 [5] [µM] | maximum inhibitory effect on topIIα phosphorylation [6] [%] | effect on topIIα phosphorylation [6] | maximum inhibitory effect on topIIα phosphorylation [7] [%] | early apoptosis (Q4) ([9]; 48 hours) [%] | late apoptosis (Q2) ([9]; 48 hours) [%] | early apoptosis (Q4) ([9]; 72 hours) [%] | late apoptosis (Q2) ([9]; 72 hours) [%] | % of cells in G1 phase [10, 11] [%] | % of cells in G2/M phase [10, 11] [%] | other results |
| --- | --- | --- | --- | --- | --- | --- | --- | --- | --- | --- | --- | --- | --- | --- | --- | --- | --- | --- | --- | --- | --- |
| COc1cc(Cc2nnc3sc(-c4cc([N+](=O)[O-])ccc4[N+](=O)[O-])nn23)c(S(=O)(=O)N(C)C)cc1OC [KA39, 2-((6-(2,5-Dinitrophenyl)-[1,2,4]Triazolo[3,4-b][1,3,4]Thiadiazol-3-Yl)Methyl)-4,5-Dimethoxy-N,N-Dimethylbenzenesulfonamide] | 2.2 ± 0.2 | 40.5 ± 0.76 | 11.5 ± 0.8 | 3 ± 0.52 | 10.5 ± 0.15 | 15 ± 0.36 | 3–5 times | 15.9 µM and 15.9 ± 0.55 µM | 19.5 ± 0.9 | 5 ± 0.76 | 9 ± 0.76 | 60 | enhanced the phosphorylation status of topIIα | 76 | 17.35 | 13.12 | 20.68 | 20.96 | 46.64 | 3.74 | topoisomerase II reaction product on agarose gel ([8]; pHOT1 supercoiled DNA, KA39 0.1, 1.0, 7.5 and 20 μΜ, non-EB gel): induced the formation of supercoiled DNA in all concentrations used; % of cells in S phase [10, 11]: 21.52%; % of cells in SG (SubG1) phase [10, 11]: 27.06%; % of cells in G1 phase [10, 12]: 40.95%; % of cells in G2/M phase [10, 12]: 9.48%; % of cells in S phase [10, 12]: 14.66%; % of cells in SG (SubG1) phase [10, 12]: 33.51% |
